In brackets after ≈: the same amount, converted by molar mass. Several values for one entry are separate records, joined by “and”; a condition that tells them apart may be missing. Identical values can stand only once.
Tests used:
YAP [1] = experiment: RT-PCR mRNA expression of YAP in HuCCT-1; format: cell-based, human; settings: HuCCT-1, 72 hours
YAP [2] = experiment: Western blot protein expression of YAP in HuCCT-1; format: cell-based, human; settings: HuCCT-1, 72 hours, at IC25
Method in brief: (§1)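 After 72 h exposure to test compound, HuCCT-1 cells were lysed in RIPA buffer with protease inhibitor, and protein was quantified by BCA. Lysates were resolved by SDS-PAGE and transferred to nitrocellulose. Membranes were probed overnight with primary antibodies (target and β-actin), then an AP-conjugated anti-rabbit secondary. Bands were quantified by densitometry. Three experiments, each in triplicate.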

[3] = system: OUMS-36T-1 (normal human cell line); experiment: Antiproliferative MTT assay, OUMS-36T-1; format: cell-based; settings: OUMS-36T-1, MTT, 72 hours, mean±SD
Method in brief: (§2)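 Cells (8,000/well; HuCCT-1 in RPMI-1640, OUMS-36T-1 in DMEM, both with 10% FBS) were preincubated 24 h at 37°C, 5% CO2, then exposed to test compound for 72 h. Natural product range was 1.95–250 µg/ml. MTT (5 mg/ml stock) was added for 3.5 h, formazan dissolved in DMSO, and A590 read. IC25/IC50 came from dose-response analysis. SI = HuCCT-1 vs OUMS-36T-1 IC50 ratio. Three experiments, triplicate.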

HuCCT-1 (CCA cell line) = experiment: Antiproliferative MTT assay, HuCCT-1; format: cell-based, human; settings: for IC25 (concentration that inhibits cell growth by 25%) / IC50 (concentration that inhibits cell growth by 50%): HuCCT-1, MTT, 72 hours, mean±SD; for Selectivity index (SI): ratio of the IC50 in HuCCT-1 and OUMS-36T-1 cells
Method in brief: as §2

mTOR = experiment: Western blot protein expression of mTOR in HuCCT-1; format: cell-based, human; settings: HuCCT-1, 72 hours, at IC25
Method in brief: as §1

Notch1 receptor = experiment: RT-PCR mRNA expression of Notch1 receptor in HuCCT-1; format: cell-based, human; settings: HuCCT-1, 72 hours
PI3K [4] = experiment: Western blot protein expression of PI3K in HuCCT-1; format: cell-based, human; settings: HuCCT-1, 72 hours, at IC50
Method in brief: as §1

JAG1 ligand [5] = experiment: RT-PCR mRNA expression of JAG1 ligand in HuCCT-1; format: cell-based, human; settings: HuCCT-1, 72 hours, at IC25
JAG1 ligand [6] = experiment: Western blot protein expression of JAG1 ligand in HuCCT-1; format: cell-based, human; settings: HuCCT-1, 72 hours, at IC25
Method in brief: as §1

PI3K [7] = experiment: RT-PCR mRNA expression of PI3K in HuCCT-1; format: cell-based, human; settings: HuCCT-1, 72 hours

Row | Structure (SMILES) | YAP gene expression, fold-change (YAP [1]; at high concentration (IC50)) [fold] | YAP gene expression, fold-change (YAP [1]; at low concentration (IC25)) [fold] | IC25 (concentration that inhibits cell growth by 25%) [3] [µg/mL] | IC50 (concentration that inhibits cell growth by 50%) [3] [µg/mL] | IC25 (concentration that inhibits cell growth by 25%) (HuCCT-1 (CCA cell line)) [µg/mL] | IC50 (concentration that inhibits cell growth by 50%) (HuCCT-1 (CCA cell line)) | Selectivity index (SI) (HuCCT-1 (CCA cell line)) | other results
1 | C/C=C/C#CC#C/C=C/c1ccco1 [Atractylodin] | 2.219 | 0.086 | 10.08 ± 4.27 (≈ 55.3 µM) | 24.47 ± 8.46 (≈ 134 µM) | 13.44 ± 6.28 (≈ 73.8 µM) |  |  | YAP protein expression, fold (YAP [2]): 0.819 fold; mTOR protein expression, fold (mTOR): 1.67 fold; Notch1 receptor gene expression, fold of control (Notch1 receptor; at IC25 and IC50 concentrations (low and high)): 0.042 fold
2 | C[C@H](NC(=O)Cc1cc(F)cc(F)c1)C(=O)N[C@H](C(=O)OC(C)(C)C)c1ccccc1 [DAPT] |  |  |  | 150.29 ± 23.79 (≈ 348 µM) |  | 88.98 µg/mL and 89.88 ± 36.11 µg/mL |  | 
3 | Nc1ccn([C@@H]2O[C@H](CO)[C@@H](O)C2(F)F)c(=O)n1 [Gemcitabine] |  |  | 3.40 ± 5.78 (≈ 12.9 µM) |  | 0.22 ± 0.35 (≈ 0.836 µM) | 4.97 ± 5.09 µg/mL (≈ 18.9 µM) | 14.05 | PI3K protein expression, fold (PI3K [4]): 0.677 fold; JAG1 ligand gene expression, fold (JAG1 ligand [5]): 1.344 fold; JAG1 ligand protein expression, fold (JAG1 ligand [6]): 0.610 fold; Notch1 receptor gene expression, fold of control (Notch1 receptor; at IC50): 0.318 fold; PI3K gene expression, fold (PI3K [7]; at IC25): 1.4 fold; PI3K gene expression, fold (PI3K [7]; at IC50): 2.25 fold
4 | O=c1ncccn1[C@@H]1O[C@H](CO)[C@@H](O)[C@H]1O [Zebularine] |  |  |  |  |  |  | 4.41 | YAP gene expression, fold-change (YAP [1]; concentration not given): 0.647 fold
5 | C=C1CCC[C@]2(C)CC[C@@H](C(C)(C)O)C[C@@H]12 [β-eudesmol] | 1.978 | 0.280 | 18.12 ± 7.43 (≈ 81.5 µM) |  | 6.37 ± 2.53 (≈ 28.6 µM) |  | 1.68 | 

Reference: article PMC10162598 (Asian Pacific Journal of Cancer Prevention : APJCP, 2023)
